Test results as given in ChEMBL document CHEMBL4251591, “Primaquine hybrids as promising antimycobacterial and antimalarial agents” (Eur J Med Chem, 2018).
≈ marks a conversion by molar mass, not a printed value.

What was measured:
Mycobacterium avium = assay: Antimycobacterial activity against Mycobacterium avium subsp. paratuberculosis CIT03 clinical isolate after 11 days by Alamar Blue assay; type: functional; conditions: CIT03, 264 h
L6 = assay: Cytotoxicity against rat L6 cells after 70 hrs by Alamar Blue-based assay; type: cell-based; conditions: L6, 70 h
Method in brief: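 Rat skeletal myoblast L-6 cells, 4000 per well, in RPMI 1640 with 10% FBS and L-glutamine. Eleven 3-fold serial dilutions spanning 100 to 0.002 were tested for 70 h. Alamar Blue was then added for 2 h and fluorescence read at ex 536 / em 588 nm. IC50 came from linear regression of sigmoid curves, averaged over two replicate experiments, with podophyllotoxin as control.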

[1] = system: Mycobacterium tuberculosis; assay: Antimycobacterial activity against Mycobacterium tuberculosis H37Ra ATCC 25177 after 7 days by Alamar Blue assay; type: functional; conditions: H37Ra ATCC 25177, 168 h
Method in brief: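 Log-phase culture washed and resuspended in supplemented Middlebrook 7H9GC broth, adjusted to McFarland No. 1, then diluted 1:20. Equal volumes of culture and DMSO-prepared compound dilutions were tested in duplicate for 7 days. 10% AlamarBlue was added, with 570/600 nm readings for background and after 24 h reincubation. Blue meant no growth, pink meant growth. MIC was the lowest concentration without visible growth.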

[2] = system: Mycobacterium avium complex sp.; assay: Antimycobacterial activity against Mycobacterium avium complex CIT19/06 clinical isolate after 5 days by Alamar Blue assay; type: functional; conditions: CIT19/06, 120 h
Plasmodium berghei = assay: Antimalarial activity against liver stage of firefly luciferase-expressing Plasmodium berghei infected in human HuH7 cells measured after 48 hrs post parasite addition by luciferase-based luminescence assay; type: functional, organism-based; conditions: Huh-7, 48 h
Method in brief: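 HuH7 hepatoma cells seeded at 1.0 × 10^4 per well the day before infection. Drug-containing medium was added 1 h before 1.0 × 10^4 sporozoites, followed by centrifugation at 1800 × g for 5 min. Infection load was read by bioluminescence 48 h later, and host viability by CellTiter-Blue. IC50 came from nonlinear regression of normalized dose-response curves.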

HEK293 = assay: Cytotoxicity against human HEK293 cells; type: cell-based

SMILES | MIC (Mycobacterium avium) [µg/mL] | IC50 (L6) [µg/mL] | MIC [1] [µg/mL] | MIC [2] [µg/mL] | IC50 (Plasmodium berghei) [nM] | IC50 (HEK293) [µg/mL]
COc1cc(NC(C)CCCNC(=O)NCCCC(C)Nc2cc(OC)cc3cccnc23)c2ncccc2c1 (configuration not stated) | 128 (≈ 235 µM) | > 100 | 128 (≈ 235 µM) | 256 (≈ 470 µM) | – | –
COc1ccc(/C=C/C(=O)NCCCC(C)Nc2cc(OC)cc3cccnc23)cc1 (configuration not stated) | 64 (≈ 153 µM) | > 100 | 64 (≈ 153 µM) | 128 (≈ 305 µM) | – | –
COc1cc(NC(C)CCCNC(=O)/C=C/c2ccccc2)c2ncccc2c1 (configuration not stated) | 16 (≈ 41.1 µM) | – | 16 (≈ 41.1 µM) | 32 (≈ 82.2 µM) | – | –
COc1cc(NC(C)CCCNC(=O)/C=C/c2ccc(Cl)cc2)c2ncccc2c1 (configuration not stated) | 64 (≈ 151 µM) | – | 64 (≈ 151 µM) | 128 (≈ 302 µM) | – | –
COc1ccc(/C(=N/NC(=O)NNC(=O)NCCCC(C)Nc2cc(OC)cc3cccnc23)c2ccccc2)cc1 (configuration not stated) | 4 (≈ 7.02 µM) | – | 2 (≈ 3.51 µM) | 16 (≈ 28.1 µM) | – | –
COc1cc(NC(C)CCCNC(=O)NNC(=O)N(C)C(c2ccccc2)c2ccccc2)c2ncccc2c1 (configuration not stated) | 64 (≈ 118 µM) | – | 64 (≈ 118 µM) | 64 (≈ 118 µM) | – | –
COc1ccc(C(=NNC(=O)NNC(=O)NCCCC(C)Nc2cc(OC)cc3cccnc23)c2ccc(OC)cc2)cc1 (configuration not stated) | 4 (≈ 6.67 µM) | – | 2 (≈ 3.34 µM) | 16 (≈ 26.7 µM) | 82.8 | –
COc1cc(NC(C)CCCNC(=O)NNC(=O)NCCCC(C)Nc2cc(OC)cc3cccnc23)c2ncccc2c1 (configuration not stated) | 4 (≈ 6.64 µM) | – | 2 (≈ 3.32 µM) | 16 (≈ 26.5 µM) | – | –
COc1cc(NC(C)CCCNC(=O)NNC(=O)Nc2ccc(Cl)c(C(F)(F)F)c2)c2ncccc2c1 (configuration not stated) | 2 (≈ 3.71 µM) | 30 (≈ 55.7 µM) | 2 (≈ 3.71 µM) | 2 (≈ 3.71 µM) | – | –
COc1cc(NC(C)CCCNC(=O)NNC(=O)NCCCO)c2ncccc2c1 (configuration not stated) | 256 (≈ 612 µM) | – | 256 (≈ 612 µM) | 256 (≈ 612 µM) | – | –
COc1cc(NC(C)CCCNC(=O)NNC(=O)NCCCCCO)c2ncccc2c1 (configuration not stated) | 256 (≈ 573 µM) | – | 256 (≈ 573 µM) | 256 (≈ 573 µM) | – | –
COc1cc(NC(C)CCCNC(=O)NNC(=O)N(CCO)CCO)c2ncccc2c1 (configuration not stated) | 256 (≈ 571 µM) | – | 256 (≈ 571 µM) | 256 (≈ 571 µM) | – | –
COc1cc(NC(C)CCCNC(=O)N(C)C(c2ccccc2)c2ccccc2)c2ncccc2c1 (configuration not stated) | 128 (≈ 265 µM) | 80.5 (≈ 167 µM) | 128 (≈ 265 µM) | 128 (≈ 265 µM) | – | –
COc1cc(NC(C)CCCNC(=O)NC(c2ccccc2)c2ccc(Cl)cc2)c2ncccc2c1 (configuration not stated) | 128 (≈ 254 µM) | – | 128 (≈ 254 µM) | 128 (≈ 254 µM) | – | –
COc1ccc(/C(=N/NC(=O)NCCCC(C)Nc2cc(OC)cc3cccnc23)c2ccccc2)cc1 (configuration not stated) | 128 (≈ 250 µM) | > 100 | 128 (≈ 250 µM) | 256 (≈ 500 µM) | – | –
COc1ccc(C(=NNC(=O)NCCCC(C)Nc2cc(OC)cc3cccnc23)c2ccc(OC)cc2)cc1 (configuration not stated) | 128 (≈ 236 µM) | > 100 | 128 (≈ 236 µM) | 256 (≈ 473 µM) | – | –
COc1cc(NC(C)CCCNC(=O)Nc2ccc(Cl)c(C(F)(F)F)c2)c2ncccc2c1 (configuration not stated) | 16 (≈ 33.3 µM) | – | 16 (≈ 33.3 µM) | 16 (≈ 33.3 µM) | – | –
COc1cc(NC(C)CCCNC(=O)NN)c2ncccc2c1 (configuration not stated) | 32 (≈ 101 µM) | – | 32 (≈ 101 µM) | 32 (≈ 101 µM) | – | –
COc1cc(NC(C)CCCNC(=O)Nc2cccc(C(F)(F)F)c2)c2ncccc2c1 (configuration not stated) | 2 (≈ 4.48 µM) | 150 (≈ 336 µM) | 2 (≈ 4.48 µM) | 2 (≈ 4.48 µM) | – | –
COc1cc(NC(C)CCCNC(=O)Nc2ccc(O)cc2)c2ncccc2c1 (configuration not stated) | 128 (≈ 324 µM) | 14.8 (≈ 37.5 µM) | 128 (≈ 324 µM) | 256 (≈ 649 µM) | – | –
COc1cc(NC(C)CCCNC(=O)Nc2cc(C(F)(F)F)cc(C(F)(F)F)c2)c2ncccc2c1 (configuration not stated) | – | – | – | – | – | 7.67 (≈ 14.9 µM)
COc1cc(NC(C)CCCNC(=O)NNC(=O)Nc2ccc(C(F)(F)F)cc2)c2ncccc2c1 (configuration not stated) | 128 (≈ 254 µM) | – | 128 (≈ 254 µM) | 128 (≈ 254 µM) | 74.9 | –
COc1cc(NC(C)CCCNC(=O)NNC(=O)Nc2ccc(F)cc2)c2ncccc2c1 (configuration not stated) | – | – | – | – | 1870 | –
COc1cc(NC(C)CCCNC(=O)NNC(=O)Nc2cccc(O)c2)c2ncccc2c1 (configuration not stated) | 128 (≈ 283 µM) | – | 128 (≈ 283 µM) | 256 (≈ 566 µM) | – | –
COc1cc(NC(C)CCCNC(=O)NNC(=O)Nc2ccc(Cl)cc2)c2ncccc2c1 (configuration not stated) | 128 (≈ 272 µM) | – | 128 (≈ 272 µM) | 256 (≈ 544 µM) | 42 | –
COc1cc(NC(C)CCCNC(=O)NNC(=O)Nc2cccc(Cl)c2)c2ncccc2c1 (configuration not stated) | 128 (≈ 272 µM) | – | 128 (≈ 272 µM) | 256 (≈ 544 µM) | – | –
COc1cc(NC(C)CCCNC(=O)Nc2cccc(Cl)c2)c2ncccc2c1 (configuration not stated) | 16 (≈ 38.7 µM) | 10 (≈ 24.2 µM) | 16 (≈ 38.7 µM) | 16 (≈ 38.7 µM) | – | –
COc1cc(NC(C)CCCNC(=O)NNC(=O)Nc2cccc(F)c2)c2ncccc2c1 (configuration not stated) | 128 (≈ 282 µM) | – | 128 (≈ 282 µM) | 256 (≈ 563 µM) | – | –
